Experimental data published in ChEMBL document CHEMBL3297713, “Discovery, optimization, and biological evaluation of 5-(2-(trifluoromethyl)phenyl)indazoles as a novel class of transient receptor potential A1 (TRPA1) antagonists” (J Med Chem, 2014).

What was measured:
Mus musculus = test: Reduction in sensitivity to cold surface in po dosed naive mouse assessed as latency to respond with behavioral queues measured after 40 mins; type: functional, organism-based
Procedure, shortened: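 Naive mice (n = 7 per group) gavaged with vehicle (0.5% methylcellulose/0.5% Tween80), 10 or 100 mg/kg. After 40 min acclimation at room temperature, each mouse was placed on a −5 °C Peltier cold plate for up to 2 min. Latency to first jump, brisk hindpaw lift or flick/lick was recorded.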

[1] = biological target: Transient receptor potential cation channel subfamily A member 1 (Rattus norvegicus) (UniProt Q6RI86); test: (§1) Antagonist activity at rat TRPA1 expressed in CHO-TREX cells assessed as inhibition of cinnamaldehyde-induced calcium flux incubated 10 mins prior to cinnamaldehyde addition by FLIPR assay relative to control; type: cell-based; design: concentration or dose not given beside the values
Procedure, shortened: (§2)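 TRPA1-expressing CHO-TREX cells, channel expression induced with tetracycline (0.5 µg/mL human, 1 µg/mL mouse or rat). Cells loaded with Fluo4-AM for 90 min at room temperature, washed, then test agent added in HBSS/20 mM HEPES/2.5 mM probenecid/0.1% BSA. Agonist added 10 min later at EC80: human cinnamaldehyde 30 µM, AITC 2.5 µM, dibenzoxazepine-carboxamide 5 nM; rat and mouse cinnamaldehyde 40 µM. FLIPR calcium flux; mean of triplicates fitted to sigmoidal dose-response curves.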

[2] = biological target: Transient receptor potential cation channel subfamily A member 1 (Rattus norvegicus, UniProt Q6RI86); test: as §1; type: cell-based; procedure, shortened: as §2
[3] = biological target: T1, Transient receptor potential cation channel subfamily V member 3 (Homo sapiens) (UniProt Q8NET8); test: (§3) Antagonist activity at human TRPV3 expressed in CHOK1 cells assessed as inhibition of 2-APB-induced calcium flux incubated 10 mins prior to 2-APB addition by FLIPR assay relative to control; type: cell-based; design: concentration or dose not given beside the values; settings: CHO-K1
T1 sequence (whole entry): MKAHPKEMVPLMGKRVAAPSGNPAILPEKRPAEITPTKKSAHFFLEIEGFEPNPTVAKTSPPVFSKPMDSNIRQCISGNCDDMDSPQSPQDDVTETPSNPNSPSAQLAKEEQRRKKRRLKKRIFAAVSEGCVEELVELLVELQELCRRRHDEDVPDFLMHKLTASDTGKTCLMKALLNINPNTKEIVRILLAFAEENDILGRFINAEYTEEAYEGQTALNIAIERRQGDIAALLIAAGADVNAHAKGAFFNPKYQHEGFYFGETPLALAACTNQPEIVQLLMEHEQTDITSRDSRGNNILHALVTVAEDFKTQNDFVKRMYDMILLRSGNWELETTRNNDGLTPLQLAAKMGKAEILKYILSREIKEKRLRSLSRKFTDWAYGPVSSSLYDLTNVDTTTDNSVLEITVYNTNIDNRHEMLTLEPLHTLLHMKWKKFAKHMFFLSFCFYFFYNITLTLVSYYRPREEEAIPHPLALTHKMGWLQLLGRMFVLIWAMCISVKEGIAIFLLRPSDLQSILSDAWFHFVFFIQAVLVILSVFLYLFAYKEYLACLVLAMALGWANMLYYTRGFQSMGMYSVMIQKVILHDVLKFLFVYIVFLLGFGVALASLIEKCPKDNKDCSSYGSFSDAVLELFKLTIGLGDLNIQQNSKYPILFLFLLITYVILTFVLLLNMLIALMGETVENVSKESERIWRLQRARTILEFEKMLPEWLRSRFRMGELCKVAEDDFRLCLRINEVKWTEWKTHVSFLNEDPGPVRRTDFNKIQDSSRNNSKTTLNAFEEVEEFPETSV

[4] = biological target: T2, Transient receptor potential cation channel subfamily V member 3 (Homo sapiens, UniProt Q8NET8); test: as §3; type: cell-based, CHO-K1
T2 sequence (Q8NET8 whole entry): T1 sequence (whole entry)

[5] = Half life in Balb/C mouse at 5 mg/kg, iv; type: ADME, organism-based; design: dose 5 mg/kg, route intravenous; settings: in vivo
Procedure, shortened: (§4)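 Balb/C mice given 5 mg/kg i.v. at 2.5 mg/mL in 10% EtOH/30% PEG300/60% solutol.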

[6] = Clearance in Balb/C mouse at 5 mg/kg, iv; type: ADME, organism-based; design: dose 5 mg/kg, route intravenous; settings: in vivo; procedure, shortened: as §4
[7] = biological target: T3, Transient receptor potential cation channel subfamily A member 1 (Homo sapiens, UniProt O75762); test: Antagonist activity at human TRPA1 expressed in CHO-TREX cells assessed as inhibition of allyl isothiocyanate-induced calcium flux incubated 10 mins prior to allyl isothiocyanate addition by FLIPR assay relative to control; type: cell-based; procedure, shortened: as §2
[8] = Volume of distribution at steady state in Balb/C mouse at 5 mg/kg, iv; type: ADME, organism-based; design: dose 5 mg/kg, route intravenous; settings: in vivo, read-out: Vdss; procedure, shortened: as §4
[9] = Clearance in Wistar rat at 5 mg/kg, iv; type: ADME, organism-based; design: dose 5 mg/kg, route intravenous; settings: in vivo
Procedure, shortened: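 Wistar rats given 5 mg/kg i.v. at 2.5 mg/mL in 10% EtOH/30% PEG300/60% solutol.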

[10] = Oral bioavailability in Wistar rat at 10 mg/kg; type: ADME, organism-based; settings: in vivo
Procedure, shortened: (§5)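 Male Wistar rats dosed orally at 10 mg/kg as a suspension in 0.5% methylcellulose/0.5% Tween80.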

[11] = AUC in Balb/C mouse at 20 mg/kg, po; type: ADME, organism-based; design: dose 20 mg/kg, route oral; settings: plasma
Procedure, shortened: (§6)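 Balb/C mice dosed by oral gavage at 20 mg/kg as a suspension in 0.5% methylcellulose/0.5% Tween80.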

[12] = Cmax in Balb/C mouse at 20 mg/kg, po; type: ADME, organism-based; design: dose 20 mg/kg, route oral; settings: in vivo; procedure, shortened: as §6
[13] = Tmax in Wistar rat at 10 mg/kg, po; type: ADME, organism-based; design: dose 10 mg/kg, route oral; settings: in vivo; procedure, shortened: as §5
[14] = AUC in Wistar rat at 10 mg/kg, po; type: ADME, organism-based; design: dose 10 mg/kg, route oral; settings: plasma; procedure, shortened: as §5
[15] = biological target: Transient receptor potential cation channel subfamily M member 8 (Homo sapiens, UniProt Q7Z2W7); test: Antagonist activity at human TRPM8 expressed in CHOK1 cells assessed as inhibition of menthol-induced calcium flux incubated 10 mins prior to menthol addition by FLIPR assay relative to control; type: cell-based, CHO-K1
[16] = biological target: Transient receptor potential cation channel subfamily A member 1 (Mus musculus, UniProt Q8BLA8); test: (§7) Antagonist activity at mouse TRPA1 expressed in CHO-TREX cells assessed as inhibition of cinnamaldehyde-induced calcium flux incubated 10 mins prior to cinnamaldehyde addition by FLIPR assay relative to control; type: cell-based; procedure, shortened: as §2
[17] = biological target: Transient receptor potential cation channel subfamily A member 1 (Mus musculus) (UniProt Q8BLA8); test: as §7; type: cell-based; design: concentration or dose not given beside the values; procedure, shortened: as §2
[18] = biological target: T3, Transient receptor potential cation channel subfamily A member 1; test: Antagonist activity at human TRPA1 expressed in CHO-TREX cells assessed as inhibition of dibenzo[b,f ][1,4]oxazepine-4-carboxamide-induced calcium flux incubated 10 mins prior to dibenzo[b,f ][1,4]oxazepine-4-carboxamide addition by FLIPR assay relative to control; type: cell-based; procedure, shortened: as §2
[19] = biological target: T3, Transient receptor potential cation channel subfamily A member 1; test: Antagonist activity at human TRPA1 expressed in CHO-TREX cells assessed as inhibition of cinnamaldehyde-induced calcium flux incubated 10 mins prior to cinnamaldehyde addition by FLIPR assay relative to control; type: cell-based; procedure, shortened: as §2
CHO-K1 = test: Selectivity ratio of IC50 for human TRPV3 expressed in CHOK1 cells to IC50 for human TRPA1 expressed in CHO-TREX cells; type: cell-based
Procedure, shortened: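 Calcium influx was measured by FLIPR in Fluo4-AM-loaded cells: hTRPV3 CHO-K1 challenged with 40 µM 2-APB, and hTRPA1 CHO-TREX (0.5 µg/mL tetracycline) challenged with 30 µM cinnamaldehyde, 2.5 µM AITC or 5 nM dibenzoxazepine carboxamide, all at EC80. Compounds were added 10 min ahead of agonist in HEPES-buffered HBSS with probenecid. Sigmoidal curves were fitted to triplicate means.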

T3 sequence (O75762 whole entry): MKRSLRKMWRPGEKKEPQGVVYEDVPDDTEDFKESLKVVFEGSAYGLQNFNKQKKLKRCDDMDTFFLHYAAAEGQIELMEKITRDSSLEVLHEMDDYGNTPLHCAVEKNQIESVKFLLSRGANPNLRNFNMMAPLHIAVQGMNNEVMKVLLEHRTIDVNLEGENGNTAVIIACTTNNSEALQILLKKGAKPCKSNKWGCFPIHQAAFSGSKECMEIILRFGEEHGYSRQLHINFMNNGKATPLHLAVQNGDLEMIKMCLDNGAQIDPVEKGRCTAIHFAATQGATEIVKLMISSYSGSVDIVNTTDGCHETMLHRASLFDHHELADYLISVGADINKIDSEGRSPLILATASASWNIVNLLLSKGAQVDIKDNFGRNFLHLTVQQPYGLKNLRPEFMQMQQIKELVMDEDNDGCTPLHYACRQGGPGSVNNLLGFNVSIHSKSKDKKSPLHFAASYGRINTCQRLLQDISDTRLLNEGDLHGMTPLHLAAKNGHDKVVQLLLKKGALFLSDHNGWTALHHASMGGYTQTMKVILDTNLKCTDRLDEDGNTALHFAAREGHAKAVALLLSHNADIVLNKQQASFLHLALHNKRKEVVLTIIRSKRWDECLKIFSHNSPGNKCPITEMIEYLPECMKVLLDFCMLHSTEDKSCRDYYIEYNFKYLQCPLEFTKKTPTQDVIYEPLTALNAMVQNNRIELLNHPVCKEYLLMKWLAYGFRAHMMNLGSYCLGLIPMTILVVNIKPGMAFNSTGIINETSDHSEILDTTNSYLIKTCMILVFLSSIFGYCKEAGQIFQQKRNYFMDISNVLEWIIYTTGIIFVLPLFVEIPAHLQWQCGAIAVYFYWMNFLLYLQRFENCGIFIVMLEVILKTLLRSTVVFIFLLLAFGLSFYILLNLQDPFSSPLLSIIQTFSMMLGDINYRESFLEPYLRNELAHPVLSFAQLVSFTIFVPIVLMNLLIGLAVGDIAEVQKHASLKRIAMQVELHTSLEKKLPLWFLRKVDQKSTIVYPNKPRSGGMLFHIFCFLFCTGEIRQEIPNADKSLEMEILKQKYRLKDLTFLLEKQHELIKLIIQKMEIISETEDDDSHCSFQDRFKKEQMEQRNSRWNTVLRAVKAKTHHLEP
Sequence of Transient receptor potential cation channel subfamily A member 1 (Mus musculus) (Q8BLA8 whole entry): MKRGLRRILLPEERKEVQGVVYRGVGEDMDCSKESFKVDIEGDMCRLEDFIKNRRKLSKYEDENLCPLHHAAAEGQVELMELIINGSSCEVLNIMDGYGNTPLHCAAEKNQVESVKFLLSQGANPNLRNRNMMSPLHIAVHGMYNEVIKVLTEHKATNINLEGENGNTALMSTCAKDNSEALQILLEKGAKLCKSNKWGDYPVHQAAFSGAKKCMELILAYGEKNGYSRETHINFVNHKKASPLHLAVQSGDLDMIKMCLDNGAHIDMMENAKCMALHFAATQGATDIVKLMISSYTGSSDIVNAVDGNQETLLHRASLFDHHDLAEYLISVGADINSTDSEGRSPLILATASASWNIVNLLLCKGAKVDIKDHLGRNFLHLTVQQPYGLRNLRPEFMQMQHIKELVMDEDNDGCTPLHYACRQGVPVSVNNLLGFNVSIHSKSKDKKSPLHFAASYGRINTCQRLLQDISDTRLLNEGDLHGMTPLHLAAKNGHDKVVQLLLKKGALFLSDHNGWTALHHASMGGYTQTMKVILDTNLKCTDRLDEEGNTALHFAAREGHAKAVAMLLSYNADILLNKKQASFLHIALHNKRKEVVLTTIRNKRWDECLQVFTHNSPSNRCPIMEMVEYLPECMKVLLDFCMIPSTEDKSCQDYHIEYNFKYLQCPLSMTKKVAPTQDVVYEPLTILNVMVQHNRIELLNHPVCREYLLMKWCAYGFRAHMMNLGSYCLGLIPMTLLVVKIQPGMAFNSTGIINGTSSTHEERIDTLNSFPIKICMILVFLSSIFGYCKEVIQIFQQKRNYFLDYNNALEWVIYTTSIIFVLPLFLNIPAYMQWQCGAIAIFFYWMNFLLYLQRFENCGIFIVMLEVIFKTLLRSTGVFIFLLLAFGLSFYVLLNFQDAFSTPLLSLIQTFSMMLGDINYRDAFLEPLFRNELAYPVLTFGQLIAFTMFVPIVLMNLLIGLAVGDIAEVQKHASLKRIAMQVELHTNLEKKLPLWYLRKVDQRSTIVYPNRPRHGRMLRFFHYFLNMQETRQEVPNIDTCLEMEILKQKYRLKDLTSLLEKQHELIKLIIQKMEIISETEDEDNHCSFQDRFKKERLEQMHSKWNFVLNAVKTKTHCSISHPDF
Sequence of Transient receptor potential cation channel subfamily A member 1 (Mus musculus, UniProt Q8BLA8) (Q8BLA8 whole entry): as above
Sequence of Transient receptor potential cation channel subfamily A member 1 (Rattus norvegicus, UniProt Q6RI86) (Q6RI86 whole entry): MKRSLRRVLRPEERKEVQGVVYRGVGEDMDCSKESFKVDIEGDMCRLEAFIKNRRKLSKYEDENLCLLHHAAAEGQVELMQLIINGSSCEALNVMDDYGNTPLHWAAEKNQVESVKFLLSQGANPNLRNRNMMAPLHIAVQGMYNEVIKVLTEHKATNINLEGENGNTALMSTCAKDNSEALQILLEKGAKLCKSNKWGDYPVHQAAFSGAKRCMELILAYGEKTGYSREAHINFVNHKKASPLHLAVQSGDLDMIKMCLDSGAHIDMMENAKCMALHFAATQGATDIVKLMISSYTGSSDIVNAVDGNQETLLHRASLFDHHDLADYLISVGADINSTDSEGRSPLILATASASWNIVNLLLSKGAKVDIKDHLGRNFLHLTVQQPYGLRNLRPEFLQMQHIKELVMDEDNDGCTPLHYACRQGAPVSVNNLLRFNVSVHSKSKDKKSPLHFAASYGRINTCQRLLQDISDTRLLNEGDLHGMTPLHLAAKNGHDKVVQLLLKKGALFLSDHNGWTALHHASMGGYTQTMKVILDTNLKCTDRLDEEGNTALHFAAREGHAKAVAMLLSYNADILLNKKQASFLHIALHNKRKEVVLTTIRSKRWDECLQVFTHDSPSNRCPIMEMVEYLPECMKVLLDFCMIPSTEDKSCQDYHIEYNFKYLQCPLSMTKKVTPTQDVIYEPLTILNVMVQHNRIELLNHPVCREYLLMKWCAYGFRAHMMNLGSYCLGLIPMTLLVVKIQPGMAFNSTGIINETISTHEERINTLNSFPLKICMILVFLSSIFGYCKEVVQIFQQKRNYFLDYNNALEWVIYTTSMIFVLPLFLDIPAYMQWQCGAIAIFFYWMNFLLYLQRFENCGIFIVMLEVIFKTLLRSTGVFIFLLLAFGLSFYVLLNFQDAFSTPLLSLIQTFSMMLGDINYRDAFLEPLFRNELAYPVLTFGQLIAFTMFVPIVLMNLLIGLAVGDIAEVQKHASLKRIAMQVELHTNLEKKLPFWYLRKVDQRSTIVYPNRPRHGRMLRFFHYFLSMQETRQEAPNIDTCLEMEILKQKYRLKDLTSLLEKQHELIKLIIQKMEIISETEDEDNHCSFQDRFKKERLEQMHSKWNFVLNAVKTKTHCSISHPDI
Sequence of Transient receptor potential cation channel subfamily A member 1 (Rattus norvegicus) (Q6RI86 whole entry): as above

Which Activity (Mus musculus) does the source give for Cc1cc2[nH]ncc2cc1-c1ccccc1C(F)(F)F here?
The Activity was “Dose-dependent effect”.

What about the inhibition [1] of the same compound?
Its inhibition is 99%.

What about the IC50 [2] of the same compound?
The IC50 was 0.089 µM.

What about the inhibition [3] of the same compound?
Its inhibition is 0%.

What about the IC50 [4] of the same compound?
Its IC50 is > 30 µM.

What about the half-life [5] of the same compound?
Its half-life is 3.64 h.

And the clearance [6]?
The clearance was 2.36 L/h/kg.

And the IC50 [7]?
Its IC50 is 0.018 µM.

What about the inhibition [7] of the same compound?
The inhibition was 99%.

And the Vd [8]?
Its Vd is 4.07 L/kg.

And the clearance [9]?
The clearance was 1.54 L/h/kg.

And the bioavailability [10]?
Its bioavailability is 39%.

What about the AUC [11] of the same compound?
Its AUC is 5.59 µM·h.

What about the Cmax [12] of the same compound?
The Cmax was 1.27 µM.

And the Tmax [13]?
Its Tmax is 0.5 h.

What about the AUC [14] of the same compound?
Its AUC is 9.31 µM·h.

And the IC50 [15]?
Its IC50 is 9.2 µM.

What about the inhibition ([15]; CHO-K1) of the same compound?
The inhibition was 90%.

What about the IC50 [16] of the same compound?
Its IC50 is 0.053 µM.

And the inhibition [17]?
Its inhibition is 100%.

And the IC50 [18]?
Its IC50 is 0.02 µM.

And the inhibition [18]?
Its inhibition is 100%.

What about the IC50 [19] of the same compound?
The IC50 was 0.015 µM.

And the inhibition [19]?
Its inhibition is 99%.

And the Ratio IC50 (CHO-K1)?
The Ratio IC50 was > 100.
